Published values gathered from unrelated publications.
Compare with care: the assays were run in different laboratories.

The CC50 of CC1c2cc(c(O)cc2O)C(C)c2cc(c(O)cc2O)C(C)c2cc(c(O)cc2O)C(C)c2cc1c(O)cc2O (stereo not drawn) is reported as 14.9 µM (HEK293; cell growth or viability, MTT; 24 h).
O=C(O)/C=C/C=C/c1cccc(Oc2cc(Cl)cc(Cl)c2)c1 has a CC50 of > 200 µM (HEK293; cell growth or viability, MTT; 24 h).
The viability of Cn1cnc2c1c(=O)n(CC(=O)Nc1c(Cl)cccc1Cl)c(=O)n2C is reported as 56.1% (NCI-H1975; cell growth or viability, MTT; 6.3 µg).
The CC50 of CN1CCC(NCc2cccc(-c3ccc(S(=O)(=O)NCc4ccccc4)cc3)c2)CC1 is reported as 32.3 µM (HEK293; cell growth or viability, MTT; 24 h).
COc1ccc2cc3[n+](cc2c1OC)CCc1cc2c(cc1-3)OCO2 gave a Papp A→B of 0.39 ×10⁻⁶ cm/s (MDCK-MDR1; Caco-2; 10 µg/mL, 4 h).
CCS(=O)(=O)Nc1cccc(-c2cn(C)c(=O)c3ccccc23)c1 has a Papp of 15 ×10⁻⁶ cm/s (MDCK-MDR1; Caco-2).
With O=C(Sc1cccccc1=O)c1ccc(C(F)(F)F)cc1 the CC50 was 56.1 µM (HepDES19; cell growth or viability, MTS; 72 h).
For CC1c2cc(c(O)c(O)c2O)C(C)c2cc(c(O)c(O)c2O)C(C)c2cc(c(O)c(O)c2O)C(C)c2cc1c(O)c(O)c2O (stereo not drawn), the CC50 was 102 µM (HEK293; cell growth or viability, ATP luminescence; 24 h).
The CC50 of CC(C)Cn1c(=O)n(C)c(=O)c2c(-c3cncn3C)n(Cc3cccc4ccccc34)nc21 is reported as > 200 µM (HEK293; cell growth or viability, MTT; 24 h).
CCS(=O)(=O)Nc1ccc(OCCOCCOCCOCCOc2ccc(NS(=O)(=O)CC)cc2-c2cn(C)c(=O)c3ccccc23)c(-c2cn(C)c(=O)c3ccccc23)c1 gave a Papp of 0.13 ×10⁻⁶ cm/s (MDCK-MDR1; Caco-2).
With O=c1cccccc1SSc1cccccc1=O the CC50 was 9.6 µM (HepDES19; cell growth or viability, MTS; 72 h).
For Cc1ccc2c(=O)n(-c3ccc(F)cc3)c(CCN3C(=O)c4cccc(OC(C)C)c4C3=O)nc2c1, the Papp A→B was 30 ×10⁻⁶ cm/s (MDCK-MDR1; Caco-2; 1 µM, 90 min, pH 7.4).
With O=C(Sc1cccccc1=O)c1ccccc1C(F)(F)F the CC50 was 8.6 µM (HepDES19; cell growth or viability, MTS; 72 h).
Cc1ccc2c(c1C)NC(=O)[C@]21NN=C(c2ccccc2)S1 gave a CC50 of 100 µM (HEK293; cell growth or viability, MTT; 24 h).
For COC(=O)c1ccccc1-c1c2ccc(=N)cc-2oc2cc(N)ccc12, the efflux ratio was 4.92 (MDR1; MDCK-MDR1; 5 µM, 2 h, pH 7.4).
